Experimental data from ChEMBL document CHEMBL1146022, “Replacement of the metabolically labile methyl esters in the alkenyldiarylmethane series of non-nucleoside reverse transcriptase inhibitors with isoxazolone, isoxazole, oxazolone, or cyano substituents” (J Med Chem, 2006).

Experiments:
[1] = tested on: Human immunodeficiency virus 1; test: Antiviral activity against HIV1 3B in MT4 cells by MTT assay; assay type: functional, organism-based; conditions: Human immunodeficiency virus 1, 3B
How it was run: (§1)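 MT-4 cells infected with HIV-1 IIIB or HIV-2 ROD; protection from virus-induced cytopathicity read by MTT assay. EC50 taken as the concentration giving 50% inhibition of cytopathicity.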

[2] = target: Human immunodeficiency virus type 1 reverse transcriptase (Human immunodeficiency virus 1, UniProt Q72547); test: Inhibition of recombinant HIV1 reverse transcriptase measured as inhibition of incorporation of [32P]GTP in rCDG primer; assay type: functional
How it was run: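 Purified recombinant HIV-1 RT p66/p51 heterodimer. Polymerase activity followed as [32P]GTP incorporation on poly(rC)/oligo(dG) homopolymer template-primer. IC50 taken from inhibition of incorporation.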

[3] = tested on: Human immunodeficiency virus 1; test: Antiviral activity against HIV1 RF in CEM-SS cells by MTS cytoprotection assay; assay type: functional, organism-based; conditions: Human immunodeficiency virus 1, RF
How it was run: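 CEM-SS cells infected with HIV-1 RF; cytoprotection against viral cytopathic effect read by MTS assay. EC50 taken as the concentration giving 50% inhibition of cytopathicity.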

[4] = tested on: CEM-SS; test: Cytotoxicity against mock-infected CEM-SS cells; assay type: functional; conditions: Homo sapiens
[5] = tested on: MT4; test: Cytotoxicity against mock-infected MT4 cells; assay type: functional; conditions: Homo sapiens
[6] = Half life in rat plasma; assay type: ADME
How it was run: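 In vitro hydrolytic stability in rat plasma, with 1,1-diphenylethylene or benzophenone as internal standard. Half-life reported in minutes with SD.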

[7] = tested on: Human immunodeficiency virus 2; test: Antiviral activity against HIV2 ROD in MT4 cells by MTT assay; assay type: functional, organism-based; conditions: Human immunodeficiency virus 2, ROD; how it was run: as §1

Structure (SMILES) | IC50 [2] | half-life [6] | EC50 [1] | EC50 [3] | CC50 [4] | CC50 [5] | EC50 [7]
COC(=O)CCC/C=C(/c1cc(C)c2on(C)c(=O)c2c1)c1cc(C)c2oc(=O)n(C)c2c1 | 49.2 µM | 0.46 min | 4490 nM | 1790 nM | 11.1 µM | 36.5 µM | > 36.5 µM
COC(=O)CCCC=C(c1cccc(C#N)c1)c1cc(C)c2on(C)c(=O)c2c1 | 49.6 µM | – | – | > 100000 nM | 14 µM | – | –
COC(=O)c1cc(/C(=C\CCN2CCOC2=O)c2cc(C)c3on(C)c(=O)c3c2)cc(C)c1OC | 9.86 µM | 22.1 min | – | 2700 nM | 16.3 µM | – | –
COc1noc2c(C)cc(/C(=C\CCN3CCOC3=O)c3cc(C)c4on(C)c(=O)c4c3)cc12 | 7.6 µM | > 1440 min | > 1120 nM | > 9910 nM | 1.54 µM | 1.12 µM | > 1.12 µM
COC(=O)CCCC=C(c1cccc(C#N)c1)c1cc(C)c2oc(=O)n(C)c2c1 | 26.4 µM | 1.18 min | > 54200 nM | > 100000 nM | 12.9 µM | 54.2 µM | > 54.2 µM

These reach a lower IC50 [2]. Values come first.

IC50 [2] | half-life [6] | Structure (SMILES) | EC50 [1] | EC50 [3] | CC50 [4] | CC50 [5] | EC50 [7]
0.02 µM | – | COC(=O)CCC/C=C(/c1cc(C)c(OC)c(C(=O)OC)c1)c1cc(C)c2oc(=O)n(C)c2c1 | 90 nM | 30 nM | – | – | –
2.8 µM | – | COC(=O)CCC/C=C(/c1cccc(C#N)c1)c1cc(C)c2oc(=O)n(C)c2c1 | – | 1730 nM | 11.5 µM | – | –
2 µM | 1.85 min | COC(=O)CCC/C=C(\c1cc(C)c(OC)c(C(=O)OC)c1)c1cc(C)c2on(C)c(=O)c2c1 | 3100 nM | 1100 nM | > 5 µM | 27.1 µM | > 27.1 µM
0.54 µM | 1.32 min | COC(=O)CCC/C=C(\c1cccc(C#N)c1)c1cc(C)c(OC)c(C(=O)OC)c1 | 470 nM | 460 nM | 10.9 µM | 10.6 µM | > 10.6 µM
1.2 µM | – | COC(=O)CCC/C=C(/c1ccc(C#N)cc1)c1cc(C)c2oc(=O)n(C)c2c1 | 1490 nM | 590 nM | 21.9 µM | 51 µM | > 51 µM
